Published values from different studies.
Protocols differ between the studies behind these lines.
CNR2: Cannabinoid receptor 2 (CNR2, Homo sapiens, UniProt P34972)
F10: Coagulation factor X (F10, Homo sapiens, UniProt P00742)
CASR: Extracellular calcium-sensing receptor (CASR, Homo sapiens, UniProt P41180)

CCCCCc1cc(O)c2c(c1)OC(C)(C)[C@@H]1CC[C@@H](C)C=C21
Ki (CNR2; ligand displacement; radioligand; cell membranes): 28 nM

CC(=O)N[C@H]1Cc2ccc(cc2)OCCCC[C@@H](C(=O)N[C@@H](CCCNC(=N)N)C(=O)c2nc3ccccc3s2)NC(=O)[C@H](CC(C)C)NC1=O
IC50 (F10; enzyme activity; inhibitor; absorbance; with preincubation): 2650 nM

CCC(CC)(NC(=O)c1ccc(C2CC2)c(Cc2ccc(F)cc2)n1)C(=O)NCCOCCOCCNC(=O)c1ccc2c(c1)C1(OC2=O)c2ccc(N(C)C)cc2[Si](C)(C)c2cc(N(C)C)ccc21
Ki (CNR2; ligand displacement; radioligand; cell membranes): 676 nM

C=C1CC/C=C(\C)CC[C@@H]2[C@@H]1CC2(C)C
Ki (CNR2; ligand displacement; radioligand; cell membranes): > 10000 nM

C[C@@H](NCCCc1cccc(C(F)(F)F)c1)c1cccc2ccccc12
EC50 (CASR; G protein activation; agonist; BRET): 71 nM

CNC(C)Cc1ccc2c(c1)OCO2 (stereo not shown)
Ki (Solute carrier family 22 member 2 (SLC22A2, Homo sapiens, UniProt O15244); transporter uptake; inhibitor): 1900 nM

CC(C)C[C@@H]1NC(=O)[C@H](C(C)(C)C)NC(=O)[C@H](Cc2ccc(O)cc2)NC(=O)[C@@H]2CCCN2C(=O)[C@H](CCCCN)NC(=O)[C@H](CCCNC(=N)N)NC1=O
Ki (Neurotensin receptor type 1 (Ntsr1, Rattus norvegicus, UniProt P20789); ligand displacement; flow cytometry): > 100000 nM

CC(NCc1cccc(-n2cccn2)c1)c1csc2ccccc12 (stereo not shown)
EC50 (CASR; G protein activation; agonist; BRET): 444 nM

CC(=O)N[C@H]1C/C=C/COc2ccc(cc2)C[C@@H](C(=O)N[C@@H](CCCNC(=N)N)C(=O)c2nc3ccccc3s2)NC(=O)[C@H](CC(C)C)NC1=O
IC50 (F10; enzyme activity; inhibitor; absorbance; with preincubation): 8810 nM

CNC(=O)c1ccc(-c2cnn3ccc(C(=O)N(C)c4ccc(Cl)c(C(=O)O)c4)cc23)cc1
IC50 (Histamine H3 receptor (HRH3, Homo sapiens, UniProt Q9Y5N1); cell-free assay): > 30000 nM
